Values joined by “and” are separate entries in the source; they are usually repeats but may differ in a detail not shown here. Identical values can stand only once. Where only a bound is given, the exact number is not on record here.

Assay [1] concerns NCI-H1299. Briefly: Inhibitory activity against H1299 human lung carcinoma cell growth. The class given is functional, cell-based.
For assay [2], the system named is Mus musculus. Briefly: Compound was tested in vivo for efficacy in athymic mice bearing HCT116 subcutaneous tumor xenografts at a dose of 40 mg/kg and change in the body weight of the mouse was evaluated. It is filed as functional. An outline of the steps:
(§1)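 Female outbred athymic nu/nu mice, ≈10⁶ HCT116 cells injected sc in right axillary region under anesthesia; treatment began when tumors ≈100 mm³ (day 13 post-implant), groups of eight balanced on tumor volume. Compound given iv as lactate salt in 10% DMSO/D5W, qd 5×/week for 15 doses. Individual body weights recorded once weekly; % change from start reported.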

Assay [3] relates to Mus musculus. Briefly: Compound was tested in vivo for maximum tolerated dose (MTD) that resulted in no deaths when administered intravenously for five days. The class given is functional. The method, boiled down: (§2)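 Athymic mice, four per group, dosed iv once daily for five consecutive days, up to a maximum of 200 mg/kg/day. Compound given as the lactate salt in 10% DMSO in 5% dextrose/water (final DMSO 10%). MTD taken as the highest dose that caused no deaths.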

Assay [4] concerns the target Histone deacetylase. The assay can be described thus: Inhibitory activity against histone deacetylase (HDAC) enzyme obtained from H1299 human lung carcinoma cell lysates.
Assay [5] concerns Mus musculus. The assay can be described thus: Ratio of the change in tumor volume of treated animals to the change in tumor volume of control animals at a dose of 40 mg/kg. It is filed as functional. An outline of the steps: (§3)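 HCT116 sc xenografts (≈10⁶ cells) in female athymic nude mice, eight per group, treated from ≈100 mm³ tumors with iv lactate salt in 10% DMSO/D5W qd 5×/week for 10 or 15 doses. Tumors measured weekly; % T/C = change in treated tumor volume over change in vehicle-control tumor volume; one-tailed Student's t-test.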

The subject of assay [6] is HCT-116. The assay can be described thus: Inhibitory activity against HCT116 human colon cell growth. It is filed as functional, cell-based.
The test system of assay [7] is Mus musculus. The assay can be described thus: Compound was tested in vivo for efficacy in athymic mice bearing HCT116 subcutaneous tumor xenografts at a dose of 30 mg/kg and change in the body weight of the mouse was evaluated. The class given is functional. The method, boiled down:
as §1

The subject of assay [8] is Mus musculus. Briefly: Ratio of the change in tumor volume of treated animals to the change in tumor volume of control animals at a dose of 30 mg/kg. It is filed as functional. The method, boiled down: as §3
Assay [9] concerns Mus musculus. Briefly: Ratio of the change in tumor volume of treated animals to the change in tumor volume of control animals at a dose of 75 mg/kg. It is filed as functional. The method, boiled down:
as §3

Assay [10] has as its system Mus musculus. Briefly: Compound was tested for efficacy in athymic mice bearing HCT116 subcutaneous tumor xenografts at a dose of 75 mg/kg and change in the body weight of the mouse was evaluated. The class given is functional.
Assay [11] concerns Mus musculus. Briefly: Compound was tested for maximum tolerated dose (MTD) that resulted in no deaths when administered intravenously for five days. It is filed as functional. The method, boiled down:
as §2

Assay [12] deals with Mus musculus. The assay can be described thus: Compound was tested in vivo for efficacy in A549 human lung carcinoma xenograft model at a dose of 10 mg/kg and change in the body weight of the mouse was evaluated. The class given is functional. An outline of the steps:
(§4)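 Female outbred athymic nu/nu mice, ≈10⁷ A549 cells injected sc in right axillary region; treatment began ≈20 days post-implant at tumors ≈100 mm³, eight mice per group balanced on tumor volume. Dosing iv as lactate salt in 10% DMSO/D5W, qd 5×/week for 15 doses. Body weights recorded once weekly; % change reported.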
In general terms: A xenograft is tissue or cells of one species grown in another, often human tumour cells in immunodeficient mice.

Assay [13] concerns Mus musculus. The assay can be described thus: Ratio of the change in tumor volume of treated animals to the change in tumor volume of control animals at a dose of 10 mg/kg (A549 human lung carcinoma xenograft study). It is filed as functional. An outline of the steps:
(§5)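 A549 sc xenografts (≈10⁷ cells) in female athymic nude mice, eight per group, dosed from ≈100 mm³ tumors (day 20) iv as lactate salt in 10% DMSO/D5W qd 5×/week for 15 doses. Weekly tumor measurement; % T/C = treated over vehicle-control change in tumor volume; one-tailed Student's t-test.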

The test system of assay [14] is Mus musculus. Briefly: Compound was tested in vivo for efficacy in A549 human lung carcinoma xenograft model at a dose of 25 mg/kg and change in the body weight of the mouse was evaluated. The class given is functional. The method, boiled down:
as §4

Assay [15] relates to Mus musculus. Briefly: Ratio of the change in tumor volume of treated animals to the change in tumor volume of control animals at a dose of 10 mg/kg. The class given is functional. The method, boiled down:
as §3

Assay [16] has as its system Mus musculus. The assay can be described thus: Compound was tested in vivo for efficacy in A549 human lung carcinoma xenograft model at a dose of 50 mg/kg and change in the body weight of the mouse was evaluated. The class given is functional. An outline of the steps:
as §4

Assay [17] deals with Mus musculus. The assay can be described thus: Compound was tested in vivo for efficacy in athymic mice bearing HCT116 subcutaneous tumor xenografts at a dose of 10 mg/kg and change in the body weight of the mouse was evaluated. It is filed as functional. As to conditions: route intravenous. The method, boiled down:
as §1

In assay [18] the test system is Mus musculus. Briefly: Ratio of the change in tumor volume of treated animals to the change in tumor volume of control animals at a dose of 25 mg/kg. The class given is functional. An outline of the steps: as §3
In assay [19] the test system is Mus musculus. The assay can be described thus: Ratio of the change in tumor volume of treated animals to the change in tumor volume of control animals at a dose of 100 mg/kg. The class given is functional. As to conditions: 100 mg/kg. The method, boiled down:
as §3

The subject of assay [20] is Mus musculus. The assay can be described thus: Compound was tested in vivo for efficacy in athymic mice bearing HCT116 subcutaneous tumor xenografts at a dose of 100 mg/kg and change in the body weight of the mouse was evaluated. The class given is functional. As to conditions: route intravenous. The method, boiled down: as §1
Assay [21] relates to Mus musculus. The assay can be described thus: Ratio of the change in tumor volume of treated animals to the change in tumor volume of control animals at a dose of 100 mg/kg (A549 human lung carcinoma xenograft study). The class given is functional. An outline of the steps: as §5
Assay [22] concerns Mus musculus. Briefly: Compound was tested in vivo for efficacy in A549 human lung carcinoma xenograft model at a dose of 100 mg/kg and change in the body weight of the mouse was evaluated. The class given is functional. An outline of the steps: as §4
In assay [23] the test system is Mus musculus. The assay can be described thus: Ratio of the change in tumor volume of treated animals to the change in tumor volume of control animals at a dose of 50 mg/kg (A549 human lung carcinoma xenograft study). It is filed as functional. The method, boiled down: as §5
Assay [24] concerns Mus musculus. The assay can be described thus: Ratio of the change in tumor volume of treated animals to the change in tumor volume of control animals at a dose of 50 mg/kg. It is filed as functional. An outline of the steps:
as §3

Assay [25] has as its system Mus musculus. Briefly: Compound was tested for efficacy in athymic mice bearing HCT116 subcutaneous tumor xenografts at a dose of 100 mg/kg and change in the body weight of the mouse was evaluated. It is filed as functional. An outline of the steps:
as §1

Assay [26] has as its system Mus musculus. Briefly: Compound was tested in vivo for efficacy in athymic mice bearing HCT116 subcutaneous tumor xenografts at a dose of 25 mg/kg and change in the body weight of the mouse was evaluated. It is filed as functional.
For assay [27], the system named is Mus musculus. Briefly: Compound was tested in vivo for efficacy in athymic mice bearing HCT116 subcutaneous tumor xenografts at a dose of 50 mg/kg and change in the body weight of the mouse was evaluated. It is filed as functional. To be noted: route intravenous. An outline of the steps:
as §1

In assay [28] the test system is Mus musculus. The assay can be described thus: Ratio of the change in tumor volume of treated animals to the change in tumor volume of control animals at a dose of 25 mg/kg (A549 human lung carcinoma xenograft study). It is filed as functional. The method, boiled down: as §5
Assay [29] has as its system Mus musculus. The assay can be described thus: Compound was tested for efficacy in athymic mice bearing HCT116 subcutaneous tumor xenografts at a dose of 10 mg/kg and change in the body weight of the mouse was evaluated. It is filed as functional. An outline of the steps: as §1
For assay [30], the system named is Mus musculus. Briefly: Ratio of the change in tumor volume of treated animals to the change in tumor volume of control animals at a dose of 20 mg/kg. The class given is functional. An outline of the steps: as §3
The subject of assay [31] is Mus musculus. The assay can be described thus: Compound was tested in vivo for efficacy in athymic mice bearing HCT116 subcutaneous tumor xenografts at a dose of 20 mg/kg and change in the body weight of the mouse was evaluated. The class given is functional. The method, boiled down: as §1

For orientation: IC50 means the concentration that gives 50% inhibition. Low values mean greater potency, high ones weaker potency. The term MTD denotes the largest dose that counted as tolerated. Low readings indicate a narrow tolerated range, high ones a wide tolerated range. The T/C is the result in the treated group divided by that in the control group, in per cent. With `O=C(/C=C/c1ccc(CN(CCc2c[nH]c3ccccc23)C2CCOCC2)cc1)NO`, the IC50 worked out at 40 nM in [1], 10 nM in [4] and 6 nM in assay [6]. Besides, in assay [2], the Body weight change was determined as 0.1%. In addition, the MTD in [3] came out at 40 mg/kg. Moreover, the T/C in assay [5] is reported as 32%.
For `O=C(/C=C/c1ccc(CNCCc2cnc3ccccc3c2)cc1)NO`, the IC50 in assay [1] was found to be 500 nM; in [4] it was 67 nM; in assay [6], 40 nM. In addition, in assay [7], the Body weight change is -5.4%. Further, the T/C in [8] was 77%. Besides, the MTD in assay [3] came out at 30 mg/kg.
On to `Cn1cc(CCNCc2ccc(/C=C/C(=O)NO)cc2)c2ccccc21`, for which the IC50 was 170 nM in assay [1], 23 nM in [4] and 10 nM in assay [6]. Also, in assay [9], the T/C is listed as 15%. For the same compound, the Body weight change in assay [10] was -3.2%. In [11], this compound showed an MTD of 75 mg/kg.
In the case of `O=C(/C=C/c1ccc(CN(CCO)CCc2c[nH]c3ccccc23)cc1)NO` [DACINOSTAT], the Body weight change in [12] was 1.3%; in [14] it was -0.9%; in assay [16] it was -0.4%; in [17], 2.7%; in assay [20], 1.4%; in assay [22], 0.4%. The Body weight change in assay [25] was -0.9%; in assay [26], 0%; in [27], 2.3%. The T/C is 32% in assay [13]; 55% in assay [15]; 38% in assay [18]; 12% and 20% in assay [19]; 7% in [21]; 15% in [23]. For the same compound, the T/C in [24] is 27%; in assay [28], 20%. The IC50 in assay [1] amounted to 150 nM; in [6], 10 nM. In addition, the MTD in assay [11] was more than 200 mg/kg.
In the case of `O=C(/C=C/c1ccc(CNCCn2c3ccccc3c3ccccc32)cc1)NO`, the IC50 is 100 nM in assay [1], 66 nM in assay [4] and 10 nM in assay [6]. For the same compound, the T/C in assay [15] is recorded as 85%. The MTD in assay [11] amounted to 10 mg/kg. Moreover, the Body weight change in assay [29] was -3.7%.
For `O=C(/C=C/c1ccc(CNCCc2cn(CC3CC3)c3ccccc23)cc1)NO`, in assay [30], the T/C is 81%. In addition, the results for the half-maximal inhibitory concentration (IC50) in assay [1], in [4] and in [6] were 250 nM, 84 nM and 30 nM, respectively. The Body weight change in assay [31] was -0.9%. Besides, the MTD in assay [3] turned out to be 20 mg/kg.

Source of the values: ChEMBL document CHEMBL1145132, “N-hydroxy-3-phenyl-2-propenamides as novel inhibitors of human histone deacetylase with in vivo antitumor activity: discovery of (2E)-N-hydroxy-3-[4-[[(2-hydroxyethyl)[2-(1H-indol-3-yl)ethyl]amino]methyl]phenyl]-2-propenamide (NVP-LAQ824)” (J Med Chem, 2003).
